Reference: ChEMBL document CHEMBL4049387, “Combination of l-Carnitine with Lipophilic Linkage-Donating Gemcitabine Derivatives as Intestinal Novel Organic Cation Transporter 2-Targeting Oral Prodrugs” (J Med Chem, 2017)
Activity calls are given as the source filed them. No cut-off for these calls is given here.

Tests used:
[1] = Terminal half-life in Wistar rat at 50 mg/kg, po administered as single dose by UPLC-MS/MS method; assay type: ADME, organism-based; conditions: in vivo, read-out: beta t1/2 (converted)
How it was run: (§1)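 Wistar rats, six per group, single oral dose equivalent to 50 mg/kg gemcitabine; separate group given gemcitabine iv at 7.5 mg/kg. Oral sampling at 5, 10, 15, 30 min and 1, 2, 4, 6, 8, 12, 24 h; iv at 15, 30 min and 2, 4, 8, 12, 24 h. Blood into THU-pretreated heparinized tubes, centrifuged 3000 × g 15 min, plasma at -80 °C. Prodrug and gemcitabine quantified by UPLC-MS/MS. F = AUCpo×Div/AUCiv/Dpo×100%.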

[2] = target: T1, Organic cation/carnitine transporter 2 (Homo sapiens, UniProt O76082); assay: Ratio of drug transport assessed as OCTN2 transporter mediated drug uptake in human Caco2 cells at 100 uM in absence of L-carnitine to drug transport assessed as OCTN2 transporter mediated drug uptake in human Caco2 cells at 100 uM in presence of L-carnitine; assay type: ADME, cell-based; conditions: caco-2, 100 µM
T1 sequence (O76082 whole entry): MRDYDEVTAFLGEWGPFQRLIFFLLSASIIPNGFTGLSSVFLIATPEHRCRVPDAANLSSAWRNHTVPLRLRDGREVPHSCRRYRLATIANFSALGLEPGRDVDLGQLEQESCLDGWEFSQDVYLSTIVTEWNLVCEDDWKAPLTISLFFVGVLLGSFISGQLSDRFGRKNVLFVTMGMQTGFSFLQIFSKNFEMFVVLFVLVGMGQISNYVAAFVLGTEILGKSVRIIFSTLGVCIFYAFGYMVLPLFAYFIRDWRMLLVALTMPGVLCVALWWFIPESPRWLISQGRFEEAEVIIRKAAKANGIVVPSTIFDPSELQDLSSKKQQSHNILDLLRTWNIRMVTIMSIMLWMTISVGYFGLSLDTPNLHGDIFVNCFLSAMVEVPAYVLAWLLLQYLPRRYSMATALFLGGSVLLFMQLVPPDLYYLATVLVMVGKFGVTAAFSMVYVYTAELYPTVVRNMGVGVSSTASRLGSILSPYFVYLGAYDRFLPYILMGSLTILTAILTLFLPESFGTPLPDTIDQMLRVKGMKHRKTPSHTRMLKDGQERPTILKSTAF

[3] = Tmax in Wistar rat at 50 mg/kg, po administered as single dose by UPLC-MS/MS method; assay type: ADME, organism-based; conditions: in vivo; how it was run: as §1
[4] = system: BXPC-3; assay: Cytotoxicity against human BxPC3 cells assessed as decrease in cell viability after 48 hrs by MTT assay; assay type: functional, cell-based
How it was run: (§2)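 BxPC-3 and Caco-2 cells exposed to compounds for 48 h. Viability read by MTT assay kit. IC50 calculated from dose-response.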

[5] = system: Rattus norvegicus; assay: AUC (0 to 24 hrs) in Wistar rat at 50 mg/kg, po administered as single dose by UPLC-MS/MS method; assay type: ADME, organism-based; parameters: dose 50 mg/kg, time < 24 hr, route oral; conditions: in vivo; how it was run: as §1
[6] = target: T1, Organic cation/carnitine transporter 2; assay: Drug transport assessed as Vmax for OCTN2 transporter mediated drug uptake in human Caco2 cells after 10 mins by Eadie-Hofstee plot method; assay type: ADME, cell-based; conditions: caco-2, 10 min
[7] = target: T1, Organic cation/carnitine transporter 2; assay: Drug transport assessed as OCTN2 transporter mediated cell permeability in human Caco2 cells across apical to basolateral side at 25 uM after 15 to 120 mins by UPLC-MS/MS method relative to gemcitabine; assay type: ADME, cell-based; conditions: caco-2, 25 µM
How it was run: (§3)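 Caco-2 cells seeded at 1.0×10^5 cells/well on 0.4 µm polycarbonate inserts, cultured 21 days in MEM; monolayers with TEER over 250 Ω·cm² used. Compound at 25 µM final in HBSS, added apically, with or without 100 µM L-carnitine, 37 °C. Basolateral samples taken at 15, 30, 45, 60, 90, 120 min. Analysed by UPLC-MS/MS to give Papp. Triplicate runs.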

[8] = target: T1, Organic cation/carnitine transporter 2; assay: Ratio of drug transport assessed as OCTN2 transporter mediated cell permeability in human Caco2 cells at 25 uM in absence of L-carnitine to drug transport assessed as OCTN2 transporter mediated cell permeability in human Caco2 cells at 25 uM in presence of L-carnitine; assay type: ADME, cell-based; conditions: caco-2, 25 µM; how it was run: as §3
[9] = Half life in pH 6.8 phosphate buffer at 5 uM by HPLC method; assay type: physicochemical
How it was run: (§4)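 Compound dissolved at 5 µM in phosphate buffer (pH 1.2, 6.8 or 7.4), held at 37 °C for 24 h. Aliquots taken at intervals and analysed by HPLC. t1/2 = 0.693/k from linear regression of pseudo-first-order kinetics.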

[10] = Half life in pH 1.2 phosphate buffer at 5 uM by HPLC method; assay type: physicochemical; how it was run: as §4
[11] = Half life in rat intestinal homogenates at 5 uM by HPLC method; assay type: ADME, tissue-based, Intestine
How it was run: (§5)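 Compound at 5 µM final in rat plasma, 20% rat hepatic homogenate or 20% rat intestinal homogenate at 37 °C for 24 h. Homogenates made by homogenizing 0.3 g saline-washed tissue in 1 mL saline, spun 13,000 rpm 4 °C 5 min. Sampled at intervals, analysed by HPLC. t1/2 = 0.693/k.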

[12] = Half life in rat plasma at 5 uM by HPLC method; assay type: ADME, cell-free; how it was run: as §5
[13] = Half life in pH 7.4 phosphate buffer at 5 uM by HPLC method; assay type: physicochemical; how it was run: as §4
[14] = Half life in rat hepatic homogenates at 5 uM by HPLC method; assay type: ADME, tissue-based, Liver; how it was run: as §5
[15] = Cmax in Wistar rat at 7.5 mg/kg, iv administered as single dose by UPLC-MS/MS method; assay type: ADME, organism-based; parameters: dose 7.5 mg/kg, route intravenous; conditions: in vivo; how it was run: as §1
[16] = Drug uptake in HEK293 cells at 25 uM after 15 mins by UPLC-MS/MS method; assay type: ADME, cell-based; conditions: human, hek293, 0.25 h
How it was run: (§6)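 OCTN2-transfected HEK293 cells and mock HEK293 cells incubated with 25 µM compound at 37 °C for 15 min, then cellular uptake measured; n = 2.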

[17] = Oral bioavailability in Wistar rat at 50 mg/kg administered as single dose by UPLC-MS/MS method; assay type: ADME, organism-based; conditions: in vivo; how it was run: as §1
[18] = Terminal half-life in Wistar rat at 7.5 mg/kg, iv administered as single dose by UPLC-MS/MS method; assay type: ADME, organism-based; conditions: in vivo, read-out: beta t1/2 (converted); how it was run: as §1
[19] = Tmax in Wistar rat at 7.5 mg/kg, iv administered as single dose by UPLC-MS/MS method; assay type: ADME, organism-based; conditions: in vivo; how it was run: as §1
[20] = system: Rattus norvegicus; assay: AUC (0 to 24 hrs) in Wistar rat at 7.5 mg/kg, iv administered as single dose by UPLC-MS/MS method; assay type: ADME, organism-based; parameters: dose 7.5 mg/kg, time < 24 hr, route intravenous; conditions: in vivo; how it was run: as §1
[21] = Cmax in Wistar rat at 50 mg/kg, po administered as single dose by UPLC-MS/MS method; assay type: ADME, organism-based; parameters: dose 50 mg/kg, route oral; conditions: in vivo; how it was run: as §1
[22] = Drug level in Wistar rat portal blood at 50 mg/kg administered as single dose at 2 hrs by UPLC-MS/MS method; assay type: ADME, organism-based; conditions: read-out: Drug uptake
How it was run: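 Rats given single oral dose equivalent to 50 mg/kg gemcitabine. Portal vein and systemic plasma sampled at 2 h. Prodrug and gemcitabine measured by UPLC-MS/MS.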

[23] = system: BXPC-3; assay: Cytotoxicity against human BxPC3 cells assessed as decrease in cell viability at 0.1 to 200 uM after 48 hrs by MTT assay; assay type: functional, cell-based; how it was run: as §2
[24] = target: T1, Organic cation/carnitine transporter 2; assay: Ratio of drug transport assessed as OCTN2 transporter mediated drug uptake in human Caco2 cells at 1 to 800 uM in presence of Na+ to drug transport assessed as OCTN2 transporter mediated drug uptake in human Caco2 cells at 1 to 800 uM in presence of N-methyl-D-glucamine; assay type: ADME, cell-based; conditions: caco-2, 800 µM
[25] = Oral bioavailability in Wistar rat at 50 mg/kg administered as single dose in presence of L-carnitine by UPLC-MS/MS method; assay type: ADME, organism-based; conditions: in vivo, with L-carnitine
How it was run: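 Rats dosed orally with prodrug at a gemcitabine-equivalent dose of 50 mg/kg, co-administered with 40 mM L-carnitine. Serial blood at 5 min–24 h into THU-pretreated heparinized tubes. Plasma measured by UPLC-MS/MS. Absolute bioavailability calculated against iv gemcitabine at 7.5 mg/kg.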

[26] = target: T2, Organic cation/carnitine transporter 2 (Rattus norvegicus, UniProt O70594); assay: Ratio of drug transport assessed as OCTN2 transporter mediated effective permeability in rat jejunum at 76 uM in absence of L-carnitine to drug transport assessed as OCTN2 transporter mediated effective permeability in rat jejunum at 76 uM in presence of L-carnitine; assay type: ADME
T2 sequence (O70594 whole entry): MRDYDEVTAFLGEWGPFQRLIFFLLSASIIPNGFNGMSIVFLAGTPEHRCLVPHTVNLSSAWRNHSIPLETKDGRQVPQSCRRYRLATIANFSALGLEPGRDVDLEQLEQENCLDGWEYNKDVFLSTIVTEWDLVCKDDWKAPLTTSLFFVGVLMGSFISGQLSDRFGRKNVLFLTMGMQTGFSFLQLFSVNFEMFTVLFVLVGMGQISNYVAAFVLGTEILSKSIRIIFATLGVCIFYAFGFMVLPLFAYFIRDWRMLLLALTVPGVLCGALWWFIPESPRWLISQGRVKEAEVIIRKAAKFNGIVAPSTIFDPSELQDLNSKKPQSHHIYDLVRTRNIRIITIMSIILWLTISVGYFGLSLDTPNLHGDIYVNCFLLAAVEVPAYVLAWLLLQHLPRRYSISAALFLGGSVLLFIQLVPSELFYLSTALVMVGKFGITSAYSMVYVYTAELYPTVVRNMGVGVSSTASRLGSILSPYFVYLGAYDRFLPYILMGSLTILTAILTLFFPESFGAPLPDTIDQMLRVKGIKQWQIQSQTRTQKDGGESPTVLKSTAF

[27] = Stability of the compound in pH 6.8 phosphate buffer at 5 uM by HPLC method; assay type: physicochemical; conditions: pH 6.8, 5 µM; how it was run: as §4
[28] = target: T2, Organic cation/carnitine transporter 2; assay: Ratio of drug transport assessed as OCTN2 transporter mediated effective permeability in rat duodenum at 76 uM in absence of L-carnitine to drug transport assessed as OCTN2 transporter mediated effective permeability in rat duodenum at 76 uM in presence of L-carnitine; assay type: ADME
[29] = system: OCTN2; assay: Ratio of drug transport in OCTN2 (unknown origin) expressing HEK293 cells assessed as transporter-mediated drug uptake at 25 uM to drug uptake in HEK293 cells at 25 uM; assay type: ADME, cell-based; conditions: human, HEK293 cells expressing OCTN2, against HEK293 cells; how it was run: as §6

half-life [1] [h] | Ratio [2] | Tmax [3] [h] | AUC [5] [ng·h/mL] | Vmax [6] [nmol/mg] | fold change (FC) [7] | Ratio [8] | half-life at 5 µM [10] [h] | half-life at 5 µM [11] [h] | half-life at 5 µM [12] [h] | half-life at 5 µM [13] [h] | half-life at 5 µM [14] [h] | bioavailability [17] [%] | concentration at 2 h [22] [ng/mL] | Compound | Activity [4] | other results
2.3 | 2.2 to 3.7 | 1.2 | 11100 | 0.4344 | 5 to 15 | 1.6 to 3.6 |  |  |  |  |  |  |  | C[N+](C)(C)CC(CC(=O)[O-])OC(=O)CCCCCCC(=O)Nc1ccn([C@@H]2O[C@H](CO)[C@@H](O)C2(F)F)c(=O)n1 (some centres not stated) | Dose-dependent effect | 
5.4 | 2.2 to 3.7 | 1.8 | 15900 | 0.3884 |  | 1.6 to 3.6 |  |  |  |  |  |  |  | C[N+](C)(C)CC(CC(=O)[O-])OC(=O)CCCCCCCCC(=O)Nc1ccn([C@@H]2O[C@H](CO)[C@@H](O)C2(F)F)c(=O)n1 (some centres not stated) | Dose-dependent effect | 
4.3 |  | 1.9 | 9030 |  |  |  | 1 | 116 | 1.7 | 10.3 | 32.7 |  |  | CCCC(=O)Nc1ccn([C@@H]2O[C@H](CO)[C@@H](O)C2(F)F)c(=O)n1 |  | half-life at 5 µM [9]: 45.9 h
2.3 |  | 1.7 | 5620 |  |  |  |  |  |  |  |  | 3.2 | 199 | Nc1ccn([C@@H]2O[C@H](CO)[C@@H](O)C2(F)F)c(=O)n1 [GEMCITABINE] |  | Cmax [15]: 7100 ng/mL; Drug uptake [16]: Not Active; half-life [18]: 4.4 h; Tmax [19]: 0.5 h; AUC [20]: 26700 ng·h/mL; Cmax [21]: 1320 ng/mL; Activity [23]: Active
6.2 | 2.2 to 3.7 | 1 | 14900 | 0.2013 | 5 to 15 | 1.6 to 3.6 | 5.5 | 50.9 | 3.7 | 28.4 | 15.5 | 12 | 2460 | C[N+](C)(C)CC(CC(=O)[O-])OC(=O)CCC(=O)Nc1ccn([C@@H]2O[C@H](CO)[C@@H](O)C2(F)F)c(=O)n1 (some centres not stated) | Dose-dependent effect | Ratio [24]: 2 to 10; bioavailability [25]: 6%; Ratio [26]: 25; Stability [27]: Stable; Ratio [28]: 25; uptake ratio at 25 µM [29]: 3 to 8
